According to ChEMBL document CHEMBL1127539, “Aminodiol HIV protease inhibitors. 1. Design, synthesis, and preliminary SAR” (J Med Chem, 1994):

Tested on: not listed separately
Assay: The biological half life (t1/2) was measured on rats after intravenous administration
Type: ADME, organism-based
Details: rat, in vivo
In short: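 Male Sprague-Dawley rats (200–350 g), jugular-cannulated, fasted overnight, given an ethanol solution infused iv over 5 min: [3H] compound at 1.3 μmol/kg (n = 3) or unlabeled at 9 μmol/kg (n = 2). Plasma measured by radio-TLC or LC/MS/MS. Half-life by model-independent analysis; mean ± SEM, n = 5.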

`CC(C)(C)OC(=O)N[C@@H](Cc1ccccc1)[C@H](O)CNC[C@@H](O)[C@H](Cc1ccccc1)NC(=O)OC(C)(C)C` showed a half-life of 4.2 h.

Target: Cathepsin D (Homo sapiens, UniProt P07339)
Sequence (P07339 65-162 limits assumed): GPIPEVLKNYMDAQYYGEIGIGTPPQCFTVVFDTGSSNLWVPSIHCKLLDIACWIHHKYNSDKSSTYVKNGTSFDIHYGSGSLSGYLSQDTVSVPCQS
Sequence (P07339 169-412 limits assumed): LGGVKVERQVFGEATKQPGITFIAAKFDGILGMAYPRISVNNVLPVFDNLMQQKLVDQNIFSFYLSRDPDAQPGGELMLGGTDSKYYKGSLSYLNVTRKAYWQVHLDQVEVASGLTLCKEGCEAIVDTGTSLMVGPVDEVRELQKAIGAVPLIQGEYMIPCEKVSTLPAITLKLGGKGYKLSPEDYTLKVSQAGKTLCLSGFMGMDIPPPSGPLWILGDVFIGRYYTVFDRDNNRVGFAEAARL
Assay: The inhibitory concentration value was measured on Human cathepsin D at 31000 nM
Details: not given
In short: (§1)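 Spectrophotometric assay at 37 °C in 0.1 M formate, pH 3, with chromogenic peptide H-Pro-Thr-Glu-Phe-p-nitro-Phe-Arg-Leu-OH at 0.32 mM final. Reaction started with enzyme: 0.36 units of human liver cathepsin D or 0.03 units of porcine stomach pepsin. Absorbance at 310 nm followed for 20 min; buffer-only controls; highest concentration tested 31000 nM.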

In the case of `CC(C)(C)OC(=O)N[C@@H](Cc1ccccc1)[C@H](O)CNC[C@@H](O)[C@H](Cc1ccccc1)NC(=O)OC(C)(C)C`, the IC50 is reported as over 31000 nM.

Tested on: not listed separately
Assay: The maximum plasma concentration was measured on rats after oral administration
Type: ADME, organism-based
Set-up: route oral
Details: rat
In short: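 Fasted male Sprague-Dawley rats dosed by gavage as a suspension in 0.2% carboxymethyl cellulose or an ethanol solution: [3H] compound at 1.3 μmol/kg (n = 3) or unlabeled at 22 μmol/kg (n = 2). Plasma quantified by thin-layer radiochromatography (LLOQ 1 nM) or LC/MS/MS (LLOQ 10 nM). Cmax given as mean ± SEM, n = 5.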

`CC(C)(C)OC(=O)N[C@@H](Cc1ccccc1)[C@H](O)CNC[C@@H](O)[C@H](Cc1ccccc1)NC(=O)OC(C)(C)C` showed a Cmax of 240 nM.

Tested on: not listed separately
Assay: The oral bioavailability was measured on rats after oral administration
Type: ADME, organism-based
Details: rat, in vivo, read-out: Bioavailabiility
In short: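 Male Sprague-Dawley rats (200-350 g), jugular cannula placed the day before, fasted overnight, water ad libitum. [3H]-labelled compound 1.3 μmol/kg iv and po (n = 3 per route, TLRC plasma assay), or unlabelled 9 μmol/kg iv and 22 μmol/kg oral (n = 2 per route, LC/MS/MS). Dosing was iv in ethanol over 5 min and oral by gavage as 0.2% CMC suspension or ethanol solution.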

With `CC(C)(C)OC(=O)N[C@@H](Cc1ccccc1)[C@H](O)CNC[C@@H](O)[C@H](Cc1ccccc1)NC(=O)OC(C)(C)C` the bioavailability was 40%.

Target: Pepsin A (Sus scrofa, UniProt P00791)
Sequence (P00791 whole entry): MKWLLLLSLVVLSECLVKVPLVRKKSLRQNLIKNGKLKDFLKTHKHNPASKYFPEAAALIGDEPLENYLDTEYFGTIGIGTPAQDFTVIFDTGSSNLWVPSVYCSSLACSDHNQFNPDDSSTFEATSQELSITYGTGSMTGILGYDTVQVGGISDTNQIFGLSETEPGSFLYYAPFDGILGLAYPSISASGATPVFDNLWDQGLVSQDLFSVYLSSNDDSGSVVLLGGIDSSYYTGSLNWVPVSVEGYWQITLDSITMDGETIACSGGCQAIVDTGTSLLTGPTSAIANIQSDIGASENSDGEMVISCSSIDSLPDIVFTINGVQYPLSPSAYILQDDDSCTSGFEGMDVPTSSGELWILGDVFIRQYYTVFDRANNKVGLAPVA
Assay: The inhibitory concentration value was measured on porcine pepsin at 31000 nM
Details: not given
In short: as §1

With `CC(C)(C)OC(=O)N[C@@H](Cc1ccccc1)[C@H](O)CNC[C@@H](O)[C@H](Cc1ccccc1)NC(=O)OC(C)(C)C` the IC50 was over 31000 nM.

Tested on: Human immunodeficiency virus 2
Assay: The concentration was measured on HIV-2CBL-20 virus
Type: functional
Details: read-out: ED50 (the source's name)
In short: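 HIV-2 CBL-20 infection of CEM-SS cells (5000/well) at multiplicity 0.04, in RPMI with 10% fetal calf serum; final DMSO at most 0.125%. Incubated 6 days at 37 °C, 5% CO2, then 4 h with XTT/PMS; absorbance at 450 nm (650 nm reference). ED50 from formazan relative to uninfected controls; n = 7.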

`CC(C)(C)OC(=O)N[C@@H](Cc1ccccc1)[C@H](O)CNC[C@@H](O)[C@H](Cc1ccccc1)NC(=O)OC(C)(C)C` gave an EC50 of 170 nM.

Target: Human immunodeficiency virus type 1 protease (Human immunodeficiency virus 1, UniProt Q72874)
Assay: In vitro inhibition of HIV-1 protease.
Details: not given
In short: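 HPLC-monitored cleavage of peptide H2N-Val-Ser-Gln-Asn-(β-naphthylalanine)-Pro-Ile-Val-OH (0.45 mM final) by purified recombinant HIV-1 protease (1-10 nM final; E. coli maltose-binding-protein fusion, cleaved off, 99% pure). Buffer 50 mM sodium acetate, 1 mg/mL BSA, pH 5.5; DMSO stock. 30 min at 37 °C, quenched with phosphoric acid. Screened at 0.1, 1, 10 μM, then IC50 from five concentrations.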

First: CC(C)(C)OC(=O)N[C@H](CCNC[C@@H](O)[C@H](Cc1ccccc1)NC(=O)OC(C)(C)C)Cc1ccccc1
Second: CC(C)(C)OC(=O)N[C@@H](Cc1ccccc1)[C@H](O)CNC[C@H](O)[C@H](Cc1ccccc1)NC(=O)OC(C)(C)C
The IC50 of the first is 1.6-fold lower: 2900 nM for the first, 4500 nM for the second. The first is the more potent here.

Going from `CO[C@H](CNC[C@@H](O)[C@H](Cc1ccccc1)NC(=O)OC(C)(C)C)[C@H](Cc1ccccc1)NC(=O)OC(C)(C)C` to `CC(C)(C)OC(=O)N[C@@H](Cc1ccccc1)[C@H](O)CNC[C@@H](O)[C@H](Cc1ccccc1)NC(=O)OC(C)(C)C`, the IC50 falls from over 10000 nM to 125 nM.

First: CC(C)(C)CC(=O)N[C@@H](Cc1ccccc1)[C@H](O)CNC[C@@H](O)[C@H](Cc1ccccc1)NC(=O)OC(C)(C)C
Second: CC(C)(C)OC(=O)N[C@@H](Cc1ccccc1)[C@@H](O)CNCC(O)[C@@H](Cc1ccccc1)NC(=O)OC(C)(C)C (stereo not given in full)
The IC50 of the first is lower: 4000 nM for the first, over 10000 nM for the second. The first is the more potent here.

Compared with `CN(C(=O)OC(C)(C)C)[C@@H](Cc1ccccc1)[C@H](O)CNC[C@@H](O)[C@H](Cc1ccccc1)NC(=O)OC(C)(C)C`, `CC(C)(C)OC(=O)N[C@@H](Cc1ccccc1)[C@@H](O)CNC[C@H](O)[C@H](Cc1ccccc1)NC(=O)OC(C)(C)C` is higher in IC50: 8500 nM for the first, over 10000 nM for the second.

Compared with `CC(C)(C)NC(=O)N[C@@H](Cc1ccccc1)[C@H](O)CNC[C@@H](O)[C@H](Cc1ccccc1)NC(=O)OC(C)(C)C`, `CC(C)(C)OC(=O)N[C@@H](Cc1ccccc1)[C@H](O)CNC[C@@H](O)[C@H](Cc1ccccc1)NC(=O)SC(C)(C)C` is 1.8-fold higher in IC50: 400 nM for the first, 700 nM for the second.

Compared with `O=C(N[C@@H](Cc1ccccc1)[C@H](O)CNC[C@@H](O)[C@H](Cc1ccccc1)NC(=O)OCc1ccccc1)OCc1ccccc1`, `CC(C)(C)COC(=O)N[C@@H](Cc1ccccc1)[C@H](O)CNC[C@@H](O)[C@H](Cc1ccccc1)NC(=O)OCC(C)(C)C` is 1.8-fold higher in IC50: 3400 nM for the first, 6000 nM for the second. The first is the more potent here.

Going from `CC(C)OC(=O)N[C@@H](Cc1ccccc1)[C@H](O)CNC[C@@H](O)[C@H](Cc1ccccc1)NC(=O)OC(C)C` to `CC(C)(C)OC(=O)N[C@@H](Cc1ccccc1)[C@H](O)CNC[C@H](O)[C@@H](Cc1ccccc1)NC(=O)OC(C)(C)C`, the IC50 rises from 900 nM to over 10000 nM.

Compared with `CC(C)(C)OC(=O)NC(CC1CCCCC1)[C@H](O)CNC[C@@H](O)C(CC1CCCCC1)NC(=O)OC(C)(C)C` (stereo not given in full), `CCC(C)C(NC(=O)OC(C)(C)C)[C@H](O)CNC[C@@H](O)C(NC(=O)OC(C)(C)C)[C@@H](C)CC` (single isomer, unassigned) is 5.6-fold higher in IC50: 800 nM for the first, 4500 nM for the second. The first is the more potent here.

Going from `CC(C)(C)OC(=O)N[C@@H](Cc1ccccc1)[C@H](O)COC[C@@H](O)[C@H](Cc1ccccc1)NC(=O)OC(C)(C)C` to `CC(C)(C)OC(=O)N[C@@H](Cc1ccccc1)[C@H](O)CNC[C@@H](O)[C@@H](Cc1ccccc1)NC(=O)OC(C)(C)C`, the IC50 falls from over 10000 nM to 10000 nM. The second is the more potent here.

Going from `CC(C)(C)OC(=O)NC(Cc1ccc(O)cc1)[C@H](O)CNC[C@@H](O)[C@H](Cc1ccccc1)NC(=O)OC(C)(C)C` (stereo not given in full) to `CC(C)(C)OC(=O)NC(CCc1ccccc1)[C@H](O)CNC[C@@H](O)[C@H](Cc1ccccc1)NC(=O)OC(C)(C)C` (stereo not given in full), the IC50 rises from 100 nM to 500 nM (5-fold). The first is the more potent here.

In the case of `CN(CC(O)[C@H](Cc1ccccc1)NC(=O)OC(C)(C)C)C[C@@H](O)[C@H](Cc1ccccc1)NC(=O)OC(C)(C)C` (stereo not given in full), the IC50 is reported as over 10000 nM.

Tested on: Human immunodeficiency virus 1
Assay: The concentration was measured on HIV-1 IIIB virus
Type: functional
Details: read-out: ED50 (the source's name)
In short: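 Human PBMCs, PHA-stimulated, infected with HIV-1 IIIB at m.o.i. 0.001–0.02 and kept with graded compound. Half the medium was replaced with fresh compound-containing medium on day 3. p24 in supernatant measured by ELISA at day 7; ED50 = dose giving 50% p24 reduction relative to control wells; n = 2.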

`CC(C)(C)OC(=O)N[C@@H](Cc1ccccc1)[C@H](O)CNC[C@@H](O)[C@H](Cc1ccccc1)NC(=O)OC(C)(C)C` gave an EC50 of 25 nM.

Tested on: Human immunodeficiency virus 1
Assay: Inhibition of viral replication by XTT endpoint
Type: functional
Details: read-out: ED50 (the source's name)
In short: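 CEM-SS cells (5000/well) in RPMI with 10% fetal calf serum infected with HIV-1 RF at multiplicity 0.04; compound from DMSO stock, final DMSO at most 0.125%. After 6 days at 37 °C, XTT/PMS added for 4 h; formazan read at 450 nm against 650 nm reference. ED50 = concentration restoring formazan in infected cells to 50% of control cells; mean of two determinations.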

First: CC(C)(C)CC(=O)N[C@@H](Cc1ccccc1)[C@H](O)CNC[C@@H](O)[C@H](Cc1ccccc1)NC(=O)OC(C)(C)C
Second: CC(C)(C)OC(=O)N[C@@H](Cc1ccccc1)[C@H](O)CNC[C@@H](O)[C@H](Cc1ccccc1)NC(=O)OC(C)(C)C
The EC50 of the first is 15-fold higher: 1200 nM for the first, 80 nM for the second. The second is the more potent here.

Compared with `CN(C(=O)OC(C)(C)C)[C@@H](Cc1ccccc1)[C@H](O)CNC[C@@H](O)[C@H](Cc1ccccc1)NC(=O)OC(C)(C)C`, `CC(C)(C)OC(=O)NC(CCc1ccccc1)[C@H](O)CNC[C@@H](O)[C@H](Cc1ccccc1)NC(=O)OC(C)(C)C` (stereo not given in full) is lower in EC50: over 3000 nM for the first, 690 nM for the second. The second is the more potent here.

Going from `CC(C)(C)NC(=O)N[C@@H](Cc1ccccc1)[C@H](O)CNC[C@@H](O)[C@H](Cc1ccccc1)NC(=O)OC(C)(C)C` to `CC(C)(C)OC(=O)N[C@@H](Cc1ccccc1)[C@H](O)CNC[C@@H](O)[C@H](Cc1ccccc1)NC(=O)SC(C)(C)C`, the EC50 rises from 160 nM to 800 nM (5-fold).

Going from `O=C(N[C@@H](Cc1ccccc1)[C@H](O)CNC[C@@H](O)[C@H](Cc1ccccc1)NC(=O)OCc1ccccc1)OCc1ccccc1` to `CC(C)OC(=O)N[C@@H](Cc1ccccc1)[C@H](O)CNC[C@@H](O)[C@H](Cc1ccccc1)NC(=O)OC(C)C`, the EC50 falls from over 5000 nM to 1000 nM. The second is the more potent here.

Compared with `CC(C)(C)OC(=O)NC(CC1CCCCC1)[C@H](O)CNC[C@@H](O)C(CC1CCCCC1)NC(=O)OC(C)(C)C` (stereo not given in full), `CCC(C)C(NC(=O)OC(C)(C)C)[C@H](O)CNC[C@@H](O)C(NC(=O)OC(C)(C)C)[C@@H](C)CC` (single isomer, unassigned) is 8-fold higher in EC50: 660 nM for the first, 5300 nM for the second. The first is the more potent here.

Compound `CC(C)(C)OC(=O)NC(Cc1ccc(O)cc1)[C@H](O)CNC[C@@H](O)[C@H](Cc1ccccc1)NC(=O)OC(C)(C)C` (stereo not given in full) has an EC50 of 60 nM.

Target: T1, Renin (Homo sapiens, UniProt P00797)
T1 sequence (P00797 whole entry): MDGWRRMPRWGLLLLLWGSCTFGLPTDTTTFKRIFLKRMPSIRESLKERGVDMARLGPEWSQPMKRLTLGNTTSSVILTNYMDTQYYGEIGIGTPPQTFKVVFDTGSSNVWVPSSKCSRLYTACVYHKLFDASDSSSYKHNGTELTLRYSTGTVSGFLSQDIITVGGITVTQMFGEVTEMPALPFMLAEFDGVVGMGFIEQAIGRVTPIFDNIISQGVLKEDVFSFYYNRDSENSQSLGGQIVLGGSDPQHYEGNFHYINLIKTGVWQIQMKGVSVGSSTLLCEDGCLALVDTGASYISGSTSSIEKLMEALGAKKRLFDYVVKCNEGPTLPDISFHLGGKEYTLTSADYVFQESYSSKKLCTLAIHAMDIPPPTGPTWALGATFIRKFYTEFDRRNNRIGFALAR
Assay: The inhibitory concentration value was measured on Human renin at 100000 nM
Details: not given

For `CC(C)(C)OC(=O)N[C@@H](Cc1ccccc1)[C@H](O)CNC[C@@H](O)[C@H](Cc1ccccc1)NC(=O)OC(C)(C)C`, the IC50 was over 100000 nM.
